The text below walks through data of paper PMC11303814 (Nature Communications, 2024).

Where a chain is given by its changes, count along the chain named.

Format in all cases: cell-based
One assay has as its target T1, rP2X7-I214G (Rattus norvegicus, UniProt Q64663, I214G).
T1 sequence (Q64663 1-595 I214G): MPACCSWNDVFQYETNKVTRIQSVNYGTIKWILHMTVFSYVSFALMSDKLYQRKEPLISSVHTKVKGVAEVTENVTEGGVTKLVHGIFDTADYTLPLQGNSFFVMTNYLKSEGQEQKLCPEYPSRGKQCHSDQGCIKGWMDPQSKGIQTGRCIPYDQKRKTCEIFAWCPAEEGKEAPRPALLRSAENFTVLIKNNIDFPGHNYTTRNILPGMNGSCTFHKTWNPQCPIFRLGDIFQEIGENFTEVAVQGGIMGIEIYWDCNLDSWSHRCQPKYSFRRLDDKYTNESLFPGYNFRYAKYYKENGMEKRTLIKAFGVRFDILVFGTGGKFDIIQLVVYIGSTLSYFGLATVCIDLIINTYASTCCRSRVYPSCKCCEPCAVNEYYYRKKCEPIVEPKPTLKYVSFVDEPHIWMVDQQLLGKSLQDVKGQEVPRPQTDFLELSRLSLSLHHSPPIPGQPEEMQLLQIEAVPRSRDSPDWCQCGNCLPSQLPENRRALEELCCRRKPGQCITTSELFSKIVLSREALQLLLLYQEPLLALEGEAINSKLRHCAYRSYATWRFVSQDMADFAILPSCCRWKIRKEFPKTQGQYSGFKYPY
Put plainly: TEVC dose response. The note with it: read-out: EC50 (apparent affinity), mean ± SD, triplicate. The essentials:
(§1)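 TEVC was run on Xenopus oocytes ~20 h after injection of wild-type or mutant rP2X7 mRNA, in pH 7.4 HEPES buffer with 0.1 mM flufenamic acid. Receptors were facilitated at 100 µM before recording. Dilution series: ATP 1.5 mM–2 µM (7 points), BzATP 300–0.14 µM (8 points). Responses were normalized to the largest concentration, fitted by nonlinear regression for EC50, and averaged across triplicates (mean ± SD).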

A further assay concerns the target T2, rP2X7-R125A/I214A (Rattus norvegicus, UniProt Q64663, I214A/R125A).
T2 sequence (Q64663 1-595 R125A/I214A): T1 sequence (Q64663 1-595 I214G) with R125A, G214A
Kind of assay: TEVC deactivation time. Conditions: after 100 μM ATP or 10 μM BzATP. Summed up: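 Xenopus oocytes injected with 50 nL of 10 ng/µL mutant rP2X7 mRNA, expressed ~20 h, clamped in pH 7.4 HEPES buffer with 0.1 mM flufenamic acid and EDTA. Currents were evoked by 100 µM ATP or 10 µM BzATP. τ is the time for current to return to 63% of baseline after agonist removal, from a one- or two-phase decay fit. Done in triplicate over first to third applications per oocyte; mean ± SD.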

The next assay addresses T3, rP2X7-R125A/Q143A/I214A (Rattus norvegicus, UniProt Q64663, I214A/Q143A/R125A).
T3 sequence (Q64663 1-595 R125A/Q143A/I214A): T1 sequence (Q64663 1-595 I214G) with R125A, Q143A, G214A
Kind of assay: TEVC dose response. The note with it: read-out: EC50 (apparent affinity), mean ± SD, triplicate.

For another assay, the target named is T4, rP2X7-Q143A (Rattus norvegicus, UniProt Q64663, Q143A).
T4 sequence (Q64663 1-595 Q143A): T1 sequence (Q64663 1-595 I214G) with Q143A, G214I
Kind of assay: TEVC dose response. The note with it: read-out: EC50 (apparent affinity), mean ± SD, triplicate. The essentials:
as §1

As for `Nc1ncnc2c1ncn2[C@@H]1O[C@H](COP(=O)(O)OP(=O)(O)OP(=O)(O)O)[C@@H](O)[C@H]1O` [ATP], the EC50 worked out at 171 ± 14 µM at rP2X7-I214G, 203 ± 12 µM at rP2X7-R125A/Q143A/I214A and 113 ± 30 µM on rP2X7-Q143A. Also, at rP2X7-R125A/I214A, the “deactivation lifetime τ” value came to 3.7 ± 0.8 s.
The like results for BzATP were, in that order, 8 ± 1 µM, 198 ± 60 µM, 8.5 ± 3.2 µM and 23 ± 13 s.

Usually EC50 stands for the midpoint of the concentration-response curve.
